# In ChEMBL document CHEMBL1123718, “Analogues and derivatives of tenoxicam. 1. Synthesis and antiinflammatory activity of analogues with different residues on the ring nitrogen and the amide nitrogen” (1987):
# Legend:
# Rattus norvegicus [1] = experiment: Anti-inflammatory activity was assessed by estimating threshold pain response after oral administration to rats; NE denotes not effective up to 100 mg/kg; assay type: functional, organism-based; design: dose 100 mg/kg
# In short: (§1)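 Kaolin paw model in female Füllinsdorf rats (about 70 g): 0.1 mL of 10% kaolin s.c. into the right hind paw, with oral drug in 0.5% tragacanth at 0.5 h before and 3.5 h after. Pressure pain threshold was measured after kaolin, and its increase was expressed as % of controls. ED100 was read graphically from group means, or by logit analysis with 95% CI.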
# Rattus norvegicus [2] = experiment: Anti-inflammatory activity was assessed by estimating kaolin-induced edema in rat hind paw, by administering orally;NE denotes not effective up to 100 mg/kg; assay type: functional, organism-based; design: dose 100 mg/kg
# In short: (§2)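 Female Füllinsdorf albino rats (about 70 g) got 0.1 mL of 10% kaolin suspension s.c. into the right hind paw. Drug in 0.5% tragacanth was given po 0.5 h before and 3.5 h after kaolin. Paw diameter was measured, and edema inhibition was expressed as % of controls. A phenylbutazone 30 mg/kg po validation group ran in each set. ED30 came from group means graphically, or from logit analysis with 95% CI.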
# Rattus norvegicus [3] = experiment: Anti-inflammatory activity was assessed by estimating kaolin-induced edema in rat hind paw, by administering orally; assay type: functional; details: po; in short: as §2
# Rattus norvegicus [4] = experiment: Anti-inflammatory activity was assessed by estimating threshold pain response after oral administration to rats; assay type: functional; in short: as §1
# Rattus norvegicus [5] = experiment: Ulcerogenic potential was assessed in a rat model by the enhancement of stress-induced gastric mucosal lesions after oral administration; assay type: functional; details: Gastric mucosa
# In short: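 Female Füllinsdorf albino rats (about 160 g) were starved 24 h and given drug po in 0.5% tragacanth. They then had 2 h cold-water stress (22.5 °C) and were sacrificed. Rats with macroscopic gastric mucosal erosions were counted. ED50 was defined as the dose giving lesions in 50% of animals and calculated by probit analysis with 95% CI.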
# Rattus norvegicus [6] = experiment: Anti-inflammatory activity was assessed by estimating kaolin-induced edema in rat hind paw, by administering orally;NE not effective up to 100 mg/kg; assay type: functional, organism-based; design: dose 100 mg/kg; in short: as §2
# Rattus norvegicus [7] = experiment: Anti-inflammatory activity was assessed by estimating kaolin-induced edema in rat ind paw, by administering orally; assay type: functional; details: po; in short: as §2
# Rattus norvegicus [8] = experiment: Anti-inflammatory activity was assessed by estimating threshold pain response after oral administration to rats; NE not effective up to 100 mg/kg; assay type: functional, organism-based; design: dose 100 mg/kg; in short: as §1
# Rattus norvegicus [9] = experiment: Anti-inflammatory activity was assessed by estimating threshold pain response after oral administration to rats;NE not effective up to 100 mg/kg; assay type: functional, organism-based; design: dose 100 mg/kg; in short: as §1
# Rattus norvegicus [10] = experiment: Anti-inflammatory activity was assessed by estimating kaolin-induced edema in rat hind paw, by administering orally; NE not effective up to 100 mg/kg; assay type: functional, organism-based; design: dose 100 mg/kg; in short: as §2
Compound,ED30 (Rattus norvegicus [3]),ED100 (Rattus norvegicus [4]),ED50 (Rattus norvegicus [5]),further results
CN1C(C(=O)Nc2ccc(O)cc2)=C(O)c2sccc2S1(=O)=O,,,,ED100 (Rattus norvegicus [1]): No effect; ED30 (Rattus norvegicus [2]): No effect
CN1C(C(=O)Nc2ccccn2)=C(O)c2ccccc2S1(=O)=O [PIROXICAM],1.9 mg/kg,4 mg/kg,0.5 mg/kg,
CN1C(C(=O)Nc2ccncc2)=C(O)c2sccc2S1(=O)=O,,,,ED100 (Rattus norvegicus [1]): No effect; ED30 (Rattus norvegicus [2]): No effect
CN1C(C(=O)Nc2ccccn2)=C(O)c2sccc2S1(=O)=O [TENOXICAM],2.6 mg/kg,5.3 mg/kg,0.7 mg/kg,
CN1C(C(=O)Nc2cnccn2)=C(O)c2sccc2S1(=O)=O,70 mg/kg,56 mg/kg,1.8 mg/kg,
CCN1C(C(=O)Nc2ccccn2)=C(O)c2sccc2S1(=O)=O,,24 mg/kg,,ED30 (Rattus norvegicus [6]): No effect
CN1C(C(=O)Nc2cccnc2)=C(O)c2sccc2S1(=O)=O,,>100 mg/kg,6.3 mg/kg,ED30 (Rattus norvegicus [7]): 63.7 mg/kg
CN1C(C(=O)Nc2ncccn2)=C(O)c2sccc2S1(=O)=O,,,,ED30 (Rattus norvegicus [6]): No effect; ED100 (Rattus norvegicus [8]): No effect
CN1C(C(=O)Nc2nccs2)=C(O)c2sccc2S1(=O)=O,20 mg/kg,14 mg/kg,2.2 mg/kg,
Cc1cccc(NC(=O)C2=C(O)c3sccc3S(=O)(=O)N2C)c1,43.4 mg/kg,3.9 mg/kg,7 mg/kg,
CN1C(C(=O)Nc2ccccc2)=C(O)c2sccc2S1(=O)=O,> 100 mg/kg,75 mg/kg,,
O=C(Nc1ccccn1)C1=C(O)c2sccc2S(=O)(=O)N1,> 100 mg/kg,>100 mg/kg,,
Cc1cc(NC(=O)C2=C(O)c3sccc3S(=O)(=O)N2C)no1,20 mg/kg,24 mg/kg,,
Cc1cccc(NC(=O)C2=C(O)c3sccc3S(=O)(=O)N2C)n1,30 mg/kg,27.4 mg/kg,0.5 mg/kg,
Cc1noc(NC(=O)C2=C(O)c3sccc3S(=O)(=O)N2C)c1C,,,,ED30 (Rattus norvegicus [6]): No effect; ED100 (Rattus norvegicus [9]): No effect
CN1C(C(=O)Nc2cccc(Cl)c2)=C(O)c2sccc2S1(=O)=O,> 100 mg/kg,>100 mg/kg,,
Cc1cc(NC(=O)C2=C(O)c3sccc3S(=O)(=O)N2C)nc(C)n1,,,,ED30 (Rattus norvegicus [10]): No effect; ED100 (Rattus norvegicus [8]): No effect
